Laboratory results taken from ChEMBL document CHEMBL1764957, “Inhibitors and promoters of tubulin polymerization: synthesis and biological evaluation of chalcones and related dienones as potential anticancer agents” (Bioorg Med Chem, 2011).
Calls of active or inactive are those of the source. The calls are words filed in the database; no cut-off is given here.

Tests used:
Tubulin (Sus scrofa) [1] = target: T1, Tubulin (Sus scrofa) (UniProt P02554+P02550); test: Inhibition of pig tubulin polymerization at 3 uM; assay type: protein assay
In short: (§1)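 Kit assay with porcine tubulin, standard protocol, read by fluorescent reporter enhancement. Test substances were dissolved in DMSO and run at 5 and 25. Docetaxel (stabilizing control) and vincristine (destabilizing control) were diluted in PBS and used at 3. The experiment was run twice and mean values were reported.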

Tubulin (Sus scrofa) [2] = target: T1, Tubulin (Sus scrofa); test: Effect on pig tubulin polymerization assessed as microtubule stabilization at 3 uM; assay type: protein assay; in short: as §1
[3] = Cytotoxicity against human vincristine-resistant […] cells after 72 hrs by fluorometric assay; assay type: functional, cell-based
In short: (§2)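 Fluorometric microculture cytotoxicity assay (FMCA). Cell suspensions (10,000–20,000 cells per mL) were exposed at 37 °C for 72 h to six concentrations from 0.016 to 50, added from DMSO stocks (at most 1% DMSO final). Cells were washed with PBS and given fluorescein diacetate (10 µg/mL). Fluorescence at 485/520 nm was read after 40 min. Survival index is relative to untreated wells. Duplicate wells, experiment repeated twice.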

[4] = Cytotoxicity against human CEM/VM1 cells after 72 hrs by fluorometric assay; assay type: functional, cell-based; conditions: CEM-VM1, 72 h; in short: as §2
Tubulin (Sus scrofa) [5] = target: T1, Tubulin (Sus scrofa); test: Inhibition of pig tubulin polymerization at 25 uM; assay type: protein assay; in short: as §1
[6] = Cytotoxicity against human 8226/LR-5 cells after 72 hrs by fluorometric assay; assay type: functional, cell-based; in short: as §2
NCI-H69 = test: Cytotoxicity against human NCI-H69 cells after 72 hrs by fluorometric assay; assay type: functional, cell-based; conditions: NCI-H69, 72 h; in short: as §2
H69AR = test: Cytotoxicity against human H69AR cells after 72 hrs by fluorometric assay; assay type: functional, cell-based; in short: as §2
ACHN = test: Cytotoxicity against human ACHN cells after 72 hrs by fluorometric assay; assay type: functional, cell-based; in short: as §2
RPMI-8226 = test: Cytotoxicity against human RPMI8226 cells after 72 hrs by fluorometric assay; assay type: functional, cell-based; conditions: RPMI-8226, 72 h; in short: as §2
[7] = Cytotoxicity against human 8226/DOX40 cells after 72 hrs by fluorometric assay; assay type: functional, cell-based; in short: as §2
CCRF-CEM = test: Cytotoxicity against human CCRF-CEM cells after 72 hrs by fluorometric assay; assay type: functional, cell-based; in short: as §2
U-937/GTB = test: Cytotoxicity against human U937/GTB cells after 72 hrs by fluorometric assay; assay type: functional, cell-based; in short: as §2
Tubulin (Sus scrofa) [8] = target: T1, Tubulin (Sus scrofa); test: Effect on pig tubulin polymerization assessed as microtubule stabilization at 25 uM; assay type: protein assay; in short: as §1
[9] = Homo sapiens, H69AR, 72 h, read-out: IC50

T1 sequence (P02550 whole entry, looked up): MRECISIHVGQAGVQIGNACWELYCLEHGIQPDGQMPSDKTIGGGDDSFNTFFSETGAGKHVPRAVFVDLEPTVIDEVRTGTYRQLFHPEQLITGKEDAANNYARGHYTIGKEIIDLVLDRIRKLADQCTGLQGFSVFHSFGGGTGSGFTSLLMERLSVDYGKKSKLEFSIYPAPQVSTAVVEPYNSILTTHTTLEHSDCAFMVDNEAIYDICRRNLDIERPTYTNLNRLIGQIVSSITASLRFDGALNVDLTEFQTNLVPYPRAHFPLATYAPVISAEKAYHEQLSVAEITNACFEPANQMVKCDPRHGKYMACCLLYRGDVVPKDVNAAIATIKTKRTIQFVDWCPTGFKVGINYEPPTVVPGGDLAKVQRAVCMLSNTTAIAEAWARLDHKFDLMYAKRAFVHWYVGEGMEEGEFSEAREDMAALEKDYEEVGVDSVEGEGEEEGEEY
T1 sequence (P02554 whole entry, looked up): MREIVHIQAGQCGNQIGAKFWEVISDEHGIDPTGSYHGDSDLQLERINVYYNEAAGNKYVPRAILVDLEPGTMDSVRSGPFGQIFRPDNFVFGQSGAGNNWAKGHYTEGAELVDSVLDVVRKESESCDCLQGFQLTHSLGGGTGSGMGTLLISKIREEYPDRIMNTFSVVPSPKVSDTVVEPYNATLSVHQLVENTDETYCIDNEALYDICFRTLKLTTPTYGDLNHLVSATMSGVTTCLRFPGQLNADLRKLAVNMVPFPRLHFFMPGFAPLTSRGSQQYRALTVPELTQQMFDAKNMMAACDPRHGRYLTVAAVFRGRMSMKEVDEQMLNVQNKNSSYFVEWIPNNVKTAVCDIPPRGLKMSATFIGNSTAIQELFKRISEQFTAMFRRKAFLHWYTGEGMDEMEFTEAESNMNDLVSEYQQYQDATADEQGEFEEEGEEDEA

Compound	inhibition (Tubulin (Sus scrofa) [1])	Activity (Tubulin (Sus scrofa) [2])	inhibition (Tubulin (Sus scrofa) [5])	Activity (Tubulin (Sus scrofa) [8])	IC50 [3]	IC50 [4]	IC50 [6]	IC50 (NCI-H69)	IC50 (H69AR; [9])	IC50 (ACHN)	IC50 (RPMI-8226)	IC50 [7]	IC50 (CCRF-CEM)	IC50 (U-937/GTB)	IC50 (H69AR; h69ar)
CC[C@]1(O)C[C@H]2CN(CCc3c([nH]c4ccccc34)[C@@](C(=O)OC)(c3cc4c(cc3OC)N(C=O)[C@H]3[C@@](O)(C(=O)OC)[C@H](OC(C)=O)[C@]5(CC)C=CCN6CC[C@]43[C@@H]65)C2)C1	Active														
O=C(/C=C/c1cccs1)c1cc(Cl)cc(Br)c1O			Active		32.6 µM	48.9 µM	23.3 µM	20 µM	56.1 µM	44.2 µM	79 µM	26.5 µM	152 µM	42.5 µM	
O=C(/C=C(\O)c1cc(Cl)cc(Br)c1O)/C=C/c1ccccc1			inactive		23.9 µM	24.1 µM	33.5 µM	9.4 µM	25.5 µM	37.8 µM	27.9 µM	19.1 µM	34.1 µM	18.1 µM	
O=C(/C=C/c1ccc(C(F)(F)F)cc1)c1cc(Cl)cc(Br)c1O			inactive		24.4 µM	31.1 µM	22.3 µM	11.5 µM	33.2 µM	49.4 µM	20.8 µM	22.5 µM	15.4 µM	14.9 µM	
O=C(/C=C/C=C/c1cn(Cc2ccccc2)c2ccccc12)c1cc(Cl)cc(Br)c1O				Active	54 µM	89 µM	70 µM	11.1 µM	48.5 µM	17 µM	119 µM	42.3 µM	280 µM	49 µM	
COc1ccc(/C=C/C(=O)c2cc(Cl)cc(Br)c2O)cc1			inactive		77 µM	45.8 µM	46 µM	16.4 µM	42.6 µM	49.4 µM	80 µM	16.9 µM	111 µM	45 µM	
O=C(/C=C/C=C/c1ccccc1)c1cc(Cl)cc(Br)c1O			Active		31.7 µM	48.6 µM	23.4 µM	19.9 µM		93 µM	48.8 µM	14.2 µM	129 µM	36.6 µM	Non-toxic

Further lines, with some results ahead:

inhibition (Tubulin (Sus scrofa) [1])	Activity (Tubulin (Sus scrofa) [2])	inhibition (Tubulin (Sus scrofa) [5])	Activity (Tubulin (Sus scrofa) [8])	Compound	IC50 [3]	IC50 [4]	IC50 [6]	IC50 (NCI-H69)	IC50 (H69AR; [9])	IC50 (ACHN)	IC50 (RPMI-8226)	IC50 [7]	IC50 (CCRF-CEM)	IC50 (U-937/GTB)	IC50 (H69AR; h69ar)
	Active			CC(=O)O[C@@]12CO[C@@H]1C[C@H](O)[C@@]1(C)C(=O)[C@H](O)C3=C(C)[C@@H](OC(=O)[C@H](O)[C@@H](NC(=O)OC(C)(C)C)c4ccccc4)C[C@@](O)([C@@H](OC(=O)c4ccccc4)[C@H]21)C3(C)C											
		Active		CCN(CC)c1ccc(/C=C/C(=O)c2cc(Br)cc(Br)c2O)cc1	9.6 µM	13.1 µM	9.9 µM	7.1 µM	38.8 µM	69 µM	26.1 µM	7.7 µM	20.1 µM	8.2 µM	
		Active		O=C(/C=C/c1ccccc1)c1cc(Cl)cc(Br)c1O	24.2 µM	22.3 µM	13.2 µM	10.3 µM	26.4 µM	48.9 µM	18.7 µM	12.4 µM	37.6 µM	20 µM	
		Active		CCN(CC)c1ccc(/C=C/C(=O)c2cc(Cl)cc(Br)c2O)cc1	8.8 µM	14.5 µM	9.4 µM	5.2 µM	24.5 µM	164 µM	29.4 µM	9.7 µM	14.8 µM	9.3 µM	
